Assay outcomes (PubChem BioAssay)
This is a sample that favours compounds with a hit; in the whole collection about 2.1% have one here.
GSK3beta inhib: blocks human GSK3beta kinase activity. P49841. activity score (negative = inhibition), % at 10 µM. AID 2097. actives 0.038% (n = 300,000). GST-GSK3beta kinase, ADP-Glo luminescence, 60 min; active compounds read low;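 active = more than half of replicate wells score below -50%, meaning over 50% inhibition versus plate controls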;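 note: 0% = median DMSO wells and -100% = median GW8510 positive control wells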
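Test system – GST-tagged human GSK3beta kinase, cell-free · Incubation – 60 min enzyme reaction, room temperature · Signal – ADP-Glo luminescence · Also added – peptide substrate and ATP at 25 µM · Controls – DMSO neutral wells and GW8510 at 20 µM as positive · Buffer or medium – Tris/MgCl2 kinase buffer · Measure – Luminescence-derived activity versus plate DMSO and GW8510 wells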
MEKK2 mut-MEK5: signal of MEK5 binding to mutant human MEKK2 PB1 domain. actives 0.35% (n = 290,000). bead flow cytometry, Alexa488-MEK5 binding to MEKK2 mutant. percent response, % at 10 µM. AID 1530; in the data active = percent response above about 24%, passing the limit was not always enough
GSK3A inh: inhibitors of human GSK-3 alpha kinase. ADP-Glo luminescence, 60 min. inhibition, % at 10 µM. P49840. actives 0.1% (n = 320,000). AID 2650;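 active = more than half of replicates show inhibition above 20%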;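 note: GST-tagged GSK-3 alpha with peptide substrate and 25 µM ATP; 0% = DMSO neutral wells and 100% = GW8510 positive control wells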
Target sequence (P49840 whole entry, looked up): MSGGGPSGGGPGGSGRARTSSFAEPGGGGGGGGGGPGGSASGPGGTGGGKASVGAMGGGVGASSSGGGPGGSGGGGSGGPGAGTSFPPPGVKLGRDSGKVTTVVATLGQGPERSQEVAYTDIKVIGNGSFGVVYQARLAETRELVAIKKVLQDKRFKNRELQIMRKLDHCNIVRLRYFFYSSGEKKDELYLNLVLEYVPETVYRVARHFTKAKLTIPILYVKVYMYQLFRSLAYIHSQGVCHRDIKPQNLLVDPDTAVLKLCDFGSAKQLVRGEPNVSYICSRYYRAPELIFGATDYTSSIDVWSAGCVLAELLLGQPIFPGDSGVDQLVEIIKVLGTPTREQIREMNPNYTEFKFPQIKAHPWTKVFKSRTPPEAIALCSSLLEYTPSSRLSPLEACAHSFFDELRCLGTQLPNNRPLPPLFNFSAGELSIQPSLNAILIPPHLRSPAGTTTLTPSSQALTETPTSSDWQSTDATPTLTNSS
MEKK3 PB1 HTS: MEKK3-MEK5 PB1 interaction, increase or decrease | actives 1.4% (n = 290,000) | Q99759 | bead-based flow cytometry, Alexa488-MEK5 binding to MEKK3; actives lie on both sides; 0 = blocked by unlabeled MEK5, 100 = vehicle | binding response (% of control), % at 10 µM;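 active = binding response more than 3 SD above or below the average of its plate-row segment, actives on both sides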;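 note: Alexa488 bead fluorescence after subtracting the streptavidin-only scavenger bead signal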
MEKK2 WT-MEK5: raises or lowers MEK5 binding to wildtype human MEKK2 PB1 domain; actives 1.1% (n = 290,000); binding response (% of control), % at 10 µM; Q9Y2U5; bead flow cytometry, Alexa488-MEK5 binding to MEKK2 WT; actives lie on both sides; in the data active = binding response below about 67% or above about 130%
STK33 kinase inh: inhibitors of human STK33 kinase. Q9BYT3. purified STK33, MBP phosphorylation, ADP-Glo luminescence. inhibition, % at 10 µM. actives 0.073% (n = 320,000);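 active = inhibition at or above 25%, using the most active replicate where run in duplicate; inactive = inhibition below 25%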
MEKK2wt confirm: raises or lowers MEK5 binding to wildtype human MEKK2, retest | binding response (% of control), % at 10 µM | actives 2.4% (n = 5,900) | shares compounds with MEKK3 PB1 HTS | bead flow cytometry, Alexa488-MEK5 binding to MEKK2 WT; actives lie on both sides | AID 1892; in the data active = binding response below about 16% or above about 210%; inactive = in between
MEKK2mut-MEK5: signal of MEK5 binding to mutant human MEKK2, retest; percent response, % at 10 µM; bead flow cytometry, Alexa488-MEK5 binding to MEKK2 mutant; actives 2% (n = 5,900); shares compounds with MEKK3 PB1 HTS; in the data active = percent response mostly above about 71%, no sharp cut-off; inactive = mostly below about 38%;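 note: higher means compound restores mutant binding toward wildtype level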
MEKK3 confirm: confirmation of inhibitors of MEK5 binding to human MEKK3. binding response (% of control), % at 10 µM. bead flow cytometry, Alexa488-MEK5 binding to MEKK3; active compounds read low. shares compounds with MEKK3 PB1 HTS. actives 1.8% (n = 5,900). AID 1894;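 active = binding response below 72% of control, or above a set upper limit, though filed actives all read lower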;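 note: 100% = DMSO only wells and 0% = binding blocked by excess unlabeled MEK5; lower values mean stronger disruption of MEK5 binding to MEKK3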
Numbers without * were called inactive; [ ] = dose if it differs, or a comment.

Screening Cc1ccccc1-n1c(SCC(=O)N/N=C/C=C/c2ccccc2[N+](=O)[O-])nc2ccccc2c1=O returned GSK3beta inhib 1, MEKK2 mut-MEK5 0, GSK3A inh 0, MEKK3 PB1 HTS 134*, MEKK2 WT-MEK5 102, STK33 kinase inh 0, MEKK2wt confirm 97, MEKK2mut-MEK5 -7 and MEKK3 confirm 104.
Screening Nc1cc(=O)[nH]c(SCC(=O)Nc2cc([N+](=O)[O-])ccc2Cl)n1 returned GSK3beta inhib 0, MEKK2 mut-MEK5 4, GSK3A inh 0, MEKK3 PB1 HTS 138*, MEKK2 WT-MEK5 117, STK33 kinase inh 0, MEKK2wt confirm 101, MEKK2mut-MEK5 2 and MEKK3 confirm 103.
Cc1cc(C)nc(NC(=O)c2ccc([N+](=O)[O-])o2)n1 was read as GSK3beta inhib 1, MEKK2 mut-MEK5 2, GSK3A inh -1, MEKK3 PB1 HTS 128*, MEKK2 WT-MEK5 104, STK33 kinase inh -3, MEKK2wt confirm 97, MEKK2mut-MEK5 -10 and MEKK3 confirm 99.
`CC(C)N(Cc1nc(-c2ccccc2)no1)C(=O)C(C)(C)C` gave GSK3beta inhib 4, MEKK2 mut-MEK5 1, GSK3A inh -1, MEKK3 PB1 HTS 99, MEKK2 WT-MEK5 101 and STK33 kinase inh 1.
CCC(C)NCCOCCOc1cc(C)c(Cl)c(C)c1 (stereo not given) was read as GSK3beta inhib -18, MEKK2 mut-MEK5 7, GSK3A inh 1, MEKK3 PB1 HTS 102, MEKK2 WT-MEK5 107 and STK33 kinase inh -1.
O=c1ncn(-c2cccc(Cl)c2)c2ccccc12 was read as GSK3beta inhib 1, GSK3A inh -1 and STK33 kinase inh -4.
Screening COc1cccc(NC(=O)CN(C)CC(=O)Nc2ccc3c(c2)OCO3)c1 returned GSK3A inh 0 and STK33 kinase inh 0.
Screening CN(C)CCCN(C(=O)c1ccc(S(=O)(=O)N2CCOCC2)cc1)c1nc2ccc(F)cc2s1 returned GSK3beta inhib 3, MEKK2 mut-MEK5 -1, GSK3A inh 1, MEKK3 PB1 HTS 92, MEKK2 WT-MEK5 106 and STK33 kinase inh 0.
Screening CCc1ccc2nc(N(CCCN(C)C)C(=O)c3ccc(C(=O)c4ccccc4)cc3)sc2c1 returned GSK3beta inhib 3, MEKK2 mut-MEK5 32*, GSK3A inh 2, MEKK3 PB1 HTS 104, MEKK2 WT-MEK5 186*, STK33 kinase inh 0, MEKK2wt confirm 205, MEKK2mut-MEK5 64 and MEKK3 confirm 109.
For Cc1cc2oc3cc(NCCC4CCCN4C)ccc3c(=O)c2cc1C (stereo not given) the results were GSK3beta inhib -3, MEKK2 mut-MEK5 22, GSK3A inh 4, MEKK3 PB1 HTS 109, MEKK2 WT-MEK5 178*, STK33 kinase inh 6, MEKK2wt confirm 142, MEKK2mut-MEK5 21 and MEKK3 confirm 103.
Screening Cc1ccc2c(c1)nnn2C1CCN(CC(=O)N(c2ccccc2)c2ccccc2)CC1 returned GSK3beta inhib 1, MEKK2 mut-MEK5 -14, GSK3A inh -2, MEKK3 PB1 HTS 90, MEKK2 WT-MEK5 88 and STK33 kinase inh -3.
Screening COCc1ccc(C(=O)N2CCCCC2C(=O)Nc2ccc(-n3nc(C)cc3C)cc2)o1 (stereo not given) returned GSK3beta inhib 1, MEKK2 mut-MEK5 8, GSK3A inh 1, MEKK3 PB1 HTS 109, MEKK2 WT-MEK5 114 and STK33 kinase inh -1.
CCc1ccc2nc(N(CCCN(C)C)C(=O)c3ccc(S(=O)(=O)N4CCCC4)cc3)sc2c1 was read as GSK3beta inhib -1, MEKK2 mut-MEK5 16, GSK3A inh 3, MEKK3 PB1 HTS 106, MEKK2 WT-MEK5 135*, STK33 kinase inh -4, MEKK2wt confirm 134, MEKK2mut-MEK5 17 and MEKK3 confirm 106.
`COc1cc(C(=O)N2CCN(Cc3ccc4c(c3)OCO4)CC2)cc(OC)c1OC` gave GSK3beta inhib 1, MEKK2 mut-MEK5 28*, GSK3A inh 1, MEKK3 PB1 HTS 99, MEKK2 WT-MEK5 102, STK33 kinase inh -1, MEKK2wt confirm 98, MEKK2mut-MEK5 -1 and MEKK3 confirm 102.
For O=C(N/N=C/c1ccccc1)c1ccc(N2CCCC2=O)cc1 the results were GSK3beta inhib -2, GSK3A inh -2 and STK33 kinase inh 0.
For CCOC(=O)C(=Cc1ccc(F)cc1)C(=O)OCC the results were GSK3beta inhib 0, MEKK2 mut-MEK5 33*, GSK3A inh -5, MEKK3 PB1 HTS 114, MEKK2 WT-MEK5 121, STK33 kinase inh -2, MEKK2wt confirm 101, MEKK2mut-MEK5 0 and MEKK3 confirm 105.
For CC1CCCN(c2nc3c(c(=O)[nH]c(=O)n3C)n2CCSc2nc3ccccc3o2)C1 (stereo not given) the results were GSK3beta inhib 2, MEKK2 mut-MEK5 -13, GSK3A inh -2, MEKK3 PB1 HTS 82*[inhibitor], MEKK2 WT-MEK5 101, STK33 kinase inh 0, MEKK2wt confirm 108, MEKK2mut-MEK5 10 and MEKK3 confirm 108.
For COc1ccc(S(=O)(=O)NCc2ccc3c(c2)cc(C)n3C)cc1 the results were GSK3beta inhib -16, MEKK2 mut-MEK5 1, GSK3A inh -4, MEKK3 PB1 HTS 93, MEKK2 WT-MEK5 85 and STK33 kinase inh -2.
For CC(=O)c1cc2c(cc1NC(=O)CCn1cnnn1)OCO2 the results were GSK3beta inhib 5, MEKK2 mut-MEK5 3, GSK3A inh 0, MEKK3 PB1 HTS 101, MEKK2 WT-MEK5 99 and STK33 kinase inh 0.
For Cc1ccc(COC(=O)c2ccc3ccccc3n2)cc1 the results were GSK3beta inhib 2, MEKK2 mut-MEK5 4, GSK3A inh 1, MEKK3 PB1 HTS 106, MEKK2 WT-MEK5 105 and STK33 kinase inh -2.
For Cc1cc2ccccc2n1CCNC(=O)c1ccc(Br)o1 the results were GSK3beta inhib 3, MEKK2 mut-MEK5 8, GSK3A inh 1, MEKK3 PB1 HTS 47*[inhibitor], MEKK2 WT-MEK5 99, STK33 kinase inh 0, MEKK2wt confirm 21, MEKK2mut-MEK5 -30 and MEKK3 confirm 53*.
